The source of these data is ChEMBL document CHEMBL3596173, “Structural Requirements for CNS Active Opioid Glycopeptides” (J Med Chem, 2015).

The target in assay [1] is T1, Delta-type opioid receptor (Homo sapiens, UniProt P41143). Nature of the assay: Displacement of [3H]-naltrindole from human delta opioid receptor expressed in CHO cells after 3 hrs by scintillation counting analysis. Format: cell-based. Put shortly: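 Binding used CHO-cell membranes bearing human δ receptor and 0.2 nM (final) [3H]naltrindole, incubated 3 h at 25 °C in 50 mM Tris-HCl pH 7.5. Nonspecific binding was defined with 100 μM naloxone. Samples were glass-fiber filtered, washed with cold buffer and scintillation counted. IC50 came from a log-probit least-squares fit and was converted to Ki as IC50/(1+S).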
(Displacement assays read how much labelled ligand stays bound in the presence of the test substance.)

The test system of assay [2] is Mus musculus. Nature of the assay: Antinociceptive activity in icv dosed CD-1 mouse by 55 degC warm water tail-flick test. Format: functional. The procedure, abridged:
(§1)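 Male CD-1 mice (27−30 g), 8−10 per group. Compound in distilled water, given icv under light ether anaesthesia, 2 mm caudal and 2 mm lateral from bregma. 55 °C warm-water tail-flick: baseline latency taken first, and mice not responding within 5 s excluded. Retested at various times after dosing. %Antinociception = 100(test − control latency)/(10 − control latency). A50 doses derived.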

The next assay concerns the target Mu-type opioid receptor (Homo sapiens, UniProt P35372). Nature of the assay: Displacement of [3H]-DAMGO from human mu opioid receptor expressed in CHO cells after 60 mins by scintillation counting analysis. Format: cell-based. Put shortly:
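Membranes from CHO cells stably expressing human μ receptor were incubated with 0.25 nM (final) [3H]DAMGO in 50 mM Tris-HCl pH 7.5 for 60 min at 25 °C. Bound radioligand was separated by glass-fiber filtration with cold buffer washes and counted by scintillation. IC50 came from a least-squares log-probit fit, and Ki from IC50/(1+S).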

For assay [3], the target named is T2, Kappa-type opioid receptor (Homo sapiens, UniProt P41145). Nature of the assay: Displacement of [3H]-U69593 from human kappa opioid receptor expressed in CHO cells after 60 mins by scintillation counting analysis. Format: cell-based. The procedure, abridged:
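Human κ receptor stably expressed in CHO cells was used as a membrane prep. It was incubated with 1 nM (final) [3H]U69,593 for 60 min at 25 °C in 50 mM Tris-HCl pH 7.5, with 10 μM naloxone defining nonspecific binding. Samples were filtered through glass-fiber filters presoaked ≥30 min in 0.1% polyethylenimine, washed cold and scintillation counted. Ki was derived from a log-probit IC50 via IC50/(1+S).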

Assay [4] deals with Mus musculus. Nature of the assay: Antinociceptive activity in icv dosed CD-1 mouse assessed as time required to show maximum activity by 55 degC warm water tail-flick test. Format: functional. The procedure, abridged: as §1
Assay [5] relates to Mus musculus. Nature of the assay: Antinociceptive activity in iv dosed CD-1 mouse assessed as time required to show maximum activity by 55 degC warm water tail-flick test. Format: functional. The procedure, abridged:
(§2)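 Male CD-1 mice (27−30 g), 8−10 per group. Compound in 0.9% saline, injected into the tail vein at 0.1 mL/10 g after the vein was dilated in 40 °C water. Tail immersion in 55 °C water, with baseline latency first and 5 s non-responders excluded. Tested at intervals post-dose. %Antinociception = 100(test − control latency)/(10 − control latency). A50 values obtained.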
On the technique in general: In hot-plate and tail-flick tests a longer latency is read as antinociception.

Assay [6] relates to Mus musculus. Nature of the assay: Antinociceptive activity in iv dosed CD-1 mouse by 55 degC warm water tail-flick test. Format: functional. The procedure, abridged:
as §2

The test system of assay [7] is Mus musculus. Nature of the assay: Antinociceptive activity in iv dosed ICR mouse by 55 degC warm water tail-flick test. Format: functional.
Assay [8] concerns Mus musculus. Nature of the assay: Antinociceptive activity in icv dosed ICR mouse by 55 degC warm water tail-flick test. Format: functional.
Assay [9] has as its system Mus musculus. Nature of the assay: Antinociceptive activity in icv dosed CD-1 mouse assessed as time duration of activity by 55 degC warm water tail-flick test. Format: functional. Put shortly: as §1
The target in assay [10] is T1, Delta-type opioid receptor. Nature of the assay: Displacement of [3H]-naltrindole from human delta opioid receptor expressed in CHO cells at 10 uM after 3 hrs by scintillation counting analysis relative to control. Format: cell-based.
Assay [11] addresses T2, Kappa-type opioid receptor. Nature of the assay: Displacement of [3H]-U69593 from human kappa opioid receptor expressed in CHO cells at 10 uM after 60 mins by scintillation counting analysis […]. Format: cell-based.
Assay [12] has as its system Mus musculus. Nature of the assay: Antinociceptive activity in iv dosed CD-1 mouse assessed as time duration of activity by 55 degC warm water tail-flick test. Format: functional. Put shortly:
as §2

Assay [13] addresses T2, Kappa-type opioid receptor. Nature of the assay: Binding affinity to kappa opioid receptor (unknown origin). The procedure, abridged: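 CHO cell membranes stably expressing the human κ-opioid receptor. Incubated with 1 nM [3H]U69,593 for 60 min at 25 °C in 50 mM Tris-HCl, pH 7.5. Naloxone 10 μM defined nonspecific binding. Filters presoaked at least 30 min in 0.1% polyethylenimine, then washed and counted. Ki calculated from IC50 (log-probit fit).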

For assay [14], the target named is T1, Delta-type opioid receptor. Nature of the assay: Binding affinity to delta opioid receptor (unknown origin). Put shortly:
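Membranes from CHO cells stably expressing the human δ-opioid receptor. Incubated 3 h at 25 °C with 0.2 nM [3H]naltrindole in 50 mM Tris-HCl, pH 7.5. Nonspecific binding with 100 μM naloxone. Glass-fibre filtration, cold-buffer washes, scintillation counting. IC50 from log-probit least-squares fit, converted to Ki.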

Starred links: 1 amine or outer side, 2 acyl side, 3 side chain; linkers in the order of their positions; H or OH if unused. Positions of bridges follow the written chain, without caps; N, C: chain ends. Non-standard residues stand in square brackets, D forms with d. Residues, ends and D or L forms follow the SMILES beside them. *: point of attachment. X1 = OC[C@H]1O[C@@H](O[C@H]2[C@H](O)[C@@H](O)[C@H](*)O[C@@H]2CO)[C@H](O)[C@@H](O)[C@@H]1O; βGlc = OC[C@H]1O[C@@H](*)[C@H](O)[C@@H](O)[C@@H]1O; dPen = CC(C)(S)[C@@H](N)C(=O)O; CH2CH2 = C(C[*:2])[*:1]; Aib = CC(C)(N)C(=O)O; Ava = NCCCCC(=O)O; GABA = NCCCC(=O)O

Chain of Mu-type opioid receptor (P35372 whole entry): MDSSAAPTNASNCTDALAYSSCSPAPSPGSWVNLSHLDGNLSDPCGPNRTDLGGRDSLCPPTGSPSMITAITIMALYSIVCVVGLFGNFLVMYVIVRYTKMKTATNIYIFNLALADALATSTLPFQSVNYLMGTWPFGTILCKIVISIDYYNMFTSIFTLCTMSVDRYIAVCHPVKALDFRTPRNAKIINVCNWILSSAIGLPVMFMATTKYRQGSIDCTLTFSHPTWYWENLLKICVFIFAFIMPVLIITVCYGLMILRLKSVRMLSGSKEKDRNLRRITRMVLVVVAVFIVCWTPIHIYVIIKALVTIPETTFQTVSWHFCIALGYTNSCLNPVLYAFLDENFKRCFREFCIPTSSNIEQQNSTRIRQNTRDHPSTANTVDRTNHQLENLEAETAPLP
T1 sequence (P41143 whole entry): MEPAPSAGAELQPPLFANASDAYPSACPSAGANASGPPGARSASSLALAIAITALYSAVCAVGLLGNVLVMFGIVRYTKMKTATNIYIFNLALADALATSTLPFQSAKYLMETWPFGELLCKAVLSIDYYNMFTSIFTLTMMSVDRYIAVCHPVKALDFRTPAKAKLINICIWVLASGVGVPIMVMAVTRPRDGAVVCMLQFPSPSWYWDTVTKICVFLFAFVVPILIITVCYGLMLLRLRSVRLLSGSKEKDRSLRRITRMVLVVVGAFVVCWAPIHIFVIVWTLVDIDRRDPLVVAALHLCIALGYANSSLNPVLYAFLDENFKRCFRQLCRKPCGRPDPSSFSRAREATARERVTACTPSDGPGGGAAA
T2 sequence (P41145 whole entry): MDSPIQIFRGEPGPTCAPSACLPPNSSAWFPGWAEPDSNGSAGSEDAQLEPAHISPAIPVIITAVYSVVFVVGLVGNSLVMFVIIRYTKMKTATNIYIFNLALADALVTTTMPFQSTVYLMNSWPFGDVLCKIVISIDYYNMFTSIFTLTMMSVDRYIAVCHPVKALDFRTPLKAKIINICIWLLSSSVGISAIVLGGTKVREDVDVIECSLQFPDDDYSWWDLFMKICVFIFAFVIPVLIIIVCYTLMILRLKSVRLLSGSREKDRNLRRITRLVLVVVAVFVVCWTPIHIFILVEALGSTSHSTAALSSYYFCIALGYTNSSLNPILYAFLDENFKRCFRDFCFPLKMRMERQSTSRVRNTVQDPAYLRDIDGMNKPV

For `CC(C)C[C@H](NC(=O)[C@H](CO[C@@H]1O[C@H](CO)[C@@H](O)[C@H](O)[C@H]1O)NC(=O)[C@H](CCCCN)NC(=O)[C@H](CC(C)C)NC(=O)[C@H](C)NC(=O)[C@H](CCCCN)NC(=O)[C@H](CCC(=O)O)NC(=O)C(C)(C)NC(=O)[C@H](CC(C)C)NC(=O)[C@H](CC(N)=O)NC(=O)[C@@H]1CCCN1C(=O)[C@H](CC(C)C)NC(=O)[C@H](Cc1ccccc1)NC(=O)CNC(=O)[C@@H](NC(=O)[C@@H](N)Cc1ccc(O)cc1)[C@@H](C)O)C(N)=O`, the Ki in assay [1] is 3.6 nM; on Mu-type opioid receptor it was 2.6 nM; in assay [3] it was 2.3 nM. The A50 in the assay on Mus musculus [2] stood at 0.739 nmol; in the assay on Mus musculus [6], 0.36 µmol/kg. Moreover, the Time is listed as 10 min with Mus musculus [4] and 30 min with Mus musculus [5].

`CC(C)C[C@H](NC(=O)[C@H](Cc1ccccc1)NC(=O)CNC(=O)[C@@H](NC(=O)[C@@H](N)Cc1ccc(O)cc1)[C@@H](C)O)C(=O)N[C@@H](CO[C@@H]1O[C@H](CO)[C@@H](O[C@@H]2O[C@H](CO)[C@@H](O)[C@H](O)[C@H]2O)[C@H](O)[C@H]1O)C(N)=O` (H-YTGFLS(X1)-NH2): the Ki in [1] was 9.2 nM; at Mu-type opioid receptor it was 5 nM; in assay [3], 42 nM. In addition, the figures for the A50 in the assay on Mus musculus [7] and in the assay with Mus musculus [8] were 4.07 µmol/kg and 0.018 nmol, respectively.

Turning to `CC(C)C[C@H](NC(=O)[C@H](CO[C@@H]1O[C@H](CO)[C@@H](O)[C@H](O)[C@H]1O)NC(=O)[C@H](CCCCN)NC(=O)[C@H](CC(C)C)NC(=O)[C@H](C)NC(=O)[C@H](CCCCN)NC(=O)[C@H](CCC(=O)O)NC(=O)C(C)(C)NC(=O)[C@H](CC(C)C)NC(=O)[C@H](CC(N)=O)NC(=O)CCCNC(=O)[C@H](CC(C)C)NC(=O)[C@H](Cc1ccccc1)NC(=O)CNC(=O)[C@@H](NC(=O)[C@@H](N)Cc1ccc(O)cc1)[C@@H](C)O)C(N)=O` (H-YTGFL[GABA]NL[Aib]EKALKS(βGlc)L-NH2), the Ki in assay [1] is 4.2 nM; on Mu-type opioid receptor, 4.3 nM; in [3], 11 nM. Also, the A50 is 0.046 nmol with Mus musculus [2] and 0.31 µmol/kg in the assay with Mus musculus [6]. The Time with Mus musculus [9] is 90 min; in the assay on Mus musculus [4], 10 min; in the assay on Mus musculus [5], 30 min.

The compound `CC(C)C[C@H](NC(=O)[C@H](CO[C@@H]1O[C@H](CO)[C@@H](O)[C@H](O)[C@H]1O)NC(=O)[C@H](CCCCN)NC(=O)[C@H](CC(C)C)NC(=O)[C@H](C)NC(=O)[C@H](CC(N)=O)NC(=O)[C@H](CC(N)=O)NC(=O)C(C)(C)NC(=O)[C@H](CC(C)C)NC(=O)[C@H](CC(N)=O)NC(=O)CNC(=O)CNC(=O)[C@H](Cc1ccccc1)N(C)C(=O)CNC(=O)[C@@H](C)NC(=O)[C@@H](N)Cc1ccc(O)cc1)C(N)=O` showed a Ki on Mu-type opioid receptor of 120 nM. The Activity came out at 0% in assay [10] and 16% in [11].

Consider `CC(C)C[C@H](NC(=O)[C@H](CO[C@@H]1O[C@H](CO)[C@@H](O)[C@H](O)[C@H]1O)NC(=O)[C@H](CCCCN)NC(=O)[C@H](CC(C)C)NC(=O)[C@H](C)NC(=O)[C@H](CCC(=O)O)NC(=O)[C@H](CCC(=O)O)NC(=O)C(C)(C)NC(=O)[C@H](CC(C)C)NC(=O)[C@H](CC(N)=O)NC(=O)CNC(=O)CNC(=O)[C@H](Cc1ccccc1)N(C)C(=O)CNC(=O)[C@@H](C)NC(=O)[C@@H](N)Cc1ccc(O)cc1)C(N)=O`, for which the Activity in assay [10] and in assay [11] was 0% throughout.

As to `CC(C)C[C@H](NC(=O)[C@H](CO[C@@H]1O[C@H](CO)[C@@H](O)[C@H](O)[C@H]1O)NC(=O)[C@H](CCCCN)NC(=O)[C@H](CC(C)C)NC(=O)[C@H](C)NC(=O)[C@H](CC(N)=O)NC(=O)[C@H](CCC(=O)O)NC(=O)C(C)(C)NC(=O)[C@H](CC(C)C)NC(=O)[C@H](CC(N)=O)NC(=O)CNC(=O)CNC(=O)[C@H](Cc1ccccc1)N(C)C(=O)CNC(=O)[C@@H](C)NC(=O)[C@@H](N)Cc1ccc(O)cc1)C(N)=O`, the inhibitory constant (Ki) on Mu-type opioid receptor stood at 1200 nM. The Activity in assay [10] and in assay [11] was 0% throughout.

Consider `CC(C)C[C@H](NC(=O)[C@H](CO[C@@H]1O[C@H](CO)[C@@H](O)[C@H](O)[C@H]1O)NC(=O)[C@H](CCCCN)NC(=O)[C@H](CC(C)C)NC(=O)[C@H](C)NC(=O)[C@H](CCCCN)NC(=O)[C@H](CCC(=O)O)NC(=O)C(C)(C)NC(=O)[C@H](CC(C)C)NC(=O)[C@H](CC(N)=O)NC(=O)CCCCNC(=O)[C@H](CC(C)C)NC(=O)[C@H](Cc1ccccc1)NC(=O)CNC(=O)[C@@H](NC(=O)[C@@H](N)Cc1ccc(O)cc1)[C@@H](C)O)C(N)=O` (H-YTGFL[Ava]NL[Aib]EKALKS(βGlc)L-NH2), for which the figures for the Ki (in assay [1]; on Mu-type opioid receptor; in assay [3]) were 3.8 nM, 1.4 nM and 12 nM, respectively. For the same compound, the A50 in the assay on Mus musculus [2] amounted to 0.371 nmol; in the assay on Mus musculus [6] it was 0.36 µmol/kg. The Time is listed as 10 min in the assay on Mus musculus [4] and 30 min in the assay with Mus musculus [5].

Turning to `CC(C)C[C@H](NC(=O)[C@H](CO[C@@H]1O[C@H](CO)[C@@H](O[C@@H]2O[C@H](CO)[C@@H](O)[C@H](O)[C@H]2O)[C@H](O)[C@H]1O)NC(=O)[C@H](CCCCN)NC(=O)[C@H](CC(C)C)NC(=O)[C@H](C)NC(=O)[C@H](CCCCN)NC(=O)[C@H](CCC(=O)O)NC(=O)C(C)(C)NC(=O)[C@H](CC(C)C)NC(=O)[C@H](CC(N)=O)NC(=O)CCCNC(=O)[C@H](CC(C)C)NC(=O)[C@H](Cc1ccccc1)NC(=O)CNC(=O)[C@@H](NC(=O)[C@@H](N)Cc1ccc(O)cc1)[C@@H](C)O)C(N)=O` (H-YTGFL[GABA]NL[Aib]EKALKS(X1)L-NH2), the Ki in assay [1] stood at 17 nM; at Mu-type opioid receptor it was 13 nM; in assay [3], 52 nM. The A50 with Mus musculus [2] came to 0.165 nmol; with Mus musculus [6] it was 1.13 µmol/kg. The Time in the assay on Mus musculus [12] worked out at 180 min.

In the case of `CC1(C)SCCSC[C@@H](NC(=O)[C@@H](N)Cc2ccc(O)cc2)C(=O)N[C@@H](Cc2ccccc2)C(=O)N[C@H]1C(N)=O` (H-Y[dC]F[dPen]-NH2; linker 2-4 via CH2CH2), the Ki in assay [13] came out at 2000 nM; in [14], 24.8 nM.

Usually Ki stands for the equilibrium dissociation constant of an inhibitor or competing ligand from its target. Higher therefore signals lower affinity.
